Assay results reported in ChEMBL document CHEMBL1135932, “5'-Deoxy congeners of 9-(3-amido-3-deoxy-beta-D-xylofuranosyl)-N(6)-cyclopentyladenine: new adenosine A(1) receptor antagonists and inverse agonists” (J Med Chem, 2002).

Columns and labels:
Adenosine receptor A1 [1] = target: T1, Adenosine receptor A1 (Rattus norvegicus, UniProt P25099); experiment: Binding affinity at rat Adenosine A1 receptor in the absence of GTP
T1 sequence (P25099 whole entry): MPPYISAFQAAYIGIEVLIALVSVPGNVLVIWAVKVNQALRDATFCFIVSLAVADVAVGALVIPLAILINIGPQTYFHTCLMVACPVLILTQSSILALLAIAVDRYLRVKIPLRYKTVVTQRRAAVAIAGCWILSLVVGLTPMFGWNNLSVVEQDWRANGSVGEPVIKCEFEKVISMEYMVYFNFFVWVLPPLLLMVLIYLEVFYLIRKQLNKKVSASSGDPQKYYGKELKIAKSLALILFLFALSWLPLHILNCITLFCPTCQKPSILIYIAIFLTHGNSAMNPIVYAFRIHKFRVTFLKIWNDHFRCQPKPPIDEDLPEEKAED
Method in brief: (§1)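 GTP shift taken from these two Ki values. Done only for compounds giving >50% radioligand displacement at 10⁻⁶ M. At least three independent experiments in duplicate.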

Adenosine receptor A1 [2] = target: T2, Adenosine receptor A1 (Homo sapiens, UniProt P30542); experiment: Binding affinity at human Adenosine A1 receptor expressed in CHO cells; assay type: cell-based
T2 sequence (P30542 whole entry): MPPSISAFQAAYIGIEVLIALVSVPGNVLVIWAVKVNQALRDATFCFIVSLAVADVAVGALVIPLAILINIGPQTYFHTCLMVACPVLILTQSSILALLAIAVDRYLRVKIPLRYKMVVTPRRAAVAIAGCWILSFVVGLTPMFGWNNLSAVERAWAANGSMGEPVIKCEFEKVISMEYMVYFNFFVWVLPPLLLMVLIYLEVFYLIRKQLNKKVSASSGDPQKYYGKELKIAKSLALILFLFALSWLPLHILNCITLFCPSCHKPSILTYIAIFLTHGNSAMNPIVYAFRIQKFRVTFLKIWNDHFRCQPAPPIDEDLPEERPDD
Method in brief: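 Membranes from CHO cells stably expressing human A1 receptor (~3 pmol/mg protein), 6 μg, incubated 1 h at 25 °C in 50 mM Tris HCl pH 7.4 with ~1.6 nM [³H]DPCPX and increasing test concentrations. Stopped by dilution in ice-cold buffer, then filtration. At least three independent experiments in duplicate.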

[3] = target: T3, Adenosine receptor A1 (Homo sapiens) (UniProt P30542); experiment: Forskolin-induced cAMP production at human Adenosine A1 receptor; assay type: functional
T3 sequence (whole entry): T2 sequence (P30542 whole entry)
Method in brief: (§2)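 Human A1-expressing CHO cells seeded at 2 × 10⁵ cells/well. Next day, 30 min at 37 °C in Hepes-buffered medium pH 7.4 with adenosine deaminase (5 U/mL), cilostamide (50 μM) and rolipram (50 μM). […] Expressed as % of forskolin.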

Adenosine receptor A1 [4] = target: T1, Adenosine receptor A1; experiment: Binding affinity at rat Adenosine A1 receptor in the presence of GTP; method in brief: as §1
[5] = target: T3, Adenosine receptor A1 (Homo sapiens); experiment: Forskolin-induced cAMP production at human Adenosine A1 receptor receptor; assay type: functional; method in brief: as §2
[6] = target: T4, Adenosine receptor A1 (Rattus norvegicus) (UniProt P25099); experiment: Percent displacement of radioligand at 10e-6 M from rat Adenosine A1 receptor
T4 sequence (whole entry): T1 sequence (P25099 whole entry)
Method in brief: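 Radioligand displacement by ligand at 10⁻⁶ M, using rat cortical membranes labelled with [³H]DPCPX.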

Adenosine receptor A2a = Adenosine receptor A2a (Rattus norvegicus, UniProt P30543); experiment: Binding affinity at rat Adenosine A2A receptor
Chain of Adenosine receptor A2a (P30543 whole entry): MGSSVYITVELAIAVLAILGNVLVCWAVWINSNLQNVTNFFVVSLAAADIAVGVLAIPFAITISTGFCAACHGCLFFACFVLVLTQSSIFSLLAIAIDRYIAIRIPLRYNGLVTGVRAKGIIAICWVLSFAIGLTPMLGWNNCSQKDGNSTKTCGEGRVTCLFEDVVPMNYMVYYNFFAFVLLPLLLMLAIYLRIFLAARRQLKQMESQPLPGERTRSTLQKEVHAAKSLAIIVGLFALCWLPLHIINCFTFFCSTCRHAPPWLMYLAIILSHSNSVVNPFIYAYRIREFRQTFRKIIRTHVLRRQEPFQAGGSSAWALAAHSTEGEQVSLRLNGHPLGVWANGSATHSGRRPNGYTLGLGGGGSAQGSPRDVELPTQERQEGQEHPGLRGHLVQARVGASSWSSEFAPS
Method in brief: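 Rat striatal membranes with [³H]ZM241385 as radioligand. At least three independent experiments in duplicate.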

[7] = target: T3, Adenosine receptor A1 (Homo sapiens); experiment: Forskolin-induced cAMP production at human A1 adenosine receptor; assay type: functional; method in brief: as §2

| Structure (SMILES) | Ki (Adenosine receptor A1 [1]) | Ki (Adenosine receptor A1 [2]) | Production [3] | Ki (Adenosine receptor A1 [4]) | further results |
| --- | --- | --- | --- | --- | --- |
| C[C@H]1O[C@@H](n2cnc3c(NC4CCCC4)ncnc32)[C@H](O)[C@H]1NC(=O)CCCOc1ccccc1 | 473 nM |  |  |  |  |
| O=C(N[C@@H]1[C@@H](O)[C@H](n2cnc3c(NC4CCCC4)ncnc32)O[C@@H]1CO)c1ccc2c(c1)OCO2 | 102 nM | 443 nM | 126% |  |  |
| Cn1cnc2c(NC3CCCC3)ncnc21 | 279 nM | 1190 nM |  | 259 nM | Production [5]: 139% |
| O=C(N[C@@H]1[C@@H](O)[C@H](n2cnc3c(NC4CCCC4)ncnc32)O[C@@H]1CO)c1ccc(F)c(Cl)c1 | 78 nM | 579 nM | 125% | 54 nM |  |
| Cc1ccc(C(=O)N[C@@H]2[C@@H](O)[C@H](n3cnc4c(NC5CCCC5)ncnc43)O[C@@H]2C)cc1C | 236 nM |  |  |  |  |
| C[C@H]1O[C@@H](n2cnc3c(NC4CCCC4)ncnc32)[C@H](O)[C@H]1NC(=O)c1ccc(F)c(Cl)c1 |  |  |  |  | Displacement [6]: 44% |
| CC(C)c1ccc(C(=O)N[C@@H]2[C@@H](O)[C@H](n3cnc4c(NC5CCCC5)ncnc43)O[C@@H]2CO)cc1 | 171 nM |  |  |  | Ki (Adenosine receptor A2a): 437 nM |
| Cc1ccc(C(=O)N[C@@H]2[C@@H](O)[C@H](n3cnc4c(NC5CCCC5)ncnc43)O[C@@H]2CO)cc1C | 24 nM | 137 nM |  | 17 nM | Production [7]: 126% |
| C[C@H]1O[C@@H](n2cnc3c(NC4CCCC4)ncnc32)[C@H](O)[C@H]1NC(=O)C1CCCC[C@H]1C(=O)c1cccs1 (some centres not stated) | 98 nM | 971 nM | 182% | 70 nM |  |
| OC[C@H]1O[C@@H](n2cnc3c(NC4CCCC4)ncnc32)C[C@H]1O | 110 nM |  |  | 470 nM |  |
| CCCn1c(=O)c2[nH]c(C3CCCC3)nc2n(CCC)c1=O |  |  | 157% |  |  |
| C[C@H]1O[C@@H](n2cnc3c(NC4CCCC4)ncnc32)[C@H](O)[C@H]1NC(=O)CCCc1cccs1 | 55 nM | 419 nM | 148% | 38 nM |  |
| CC(C)c1ccc(C(=O)N[C@@H]2[C@@H](O)[C@H](n3cnc4c(NC5CCCC5)ncnc43)O[C@@H]2C)cc1 | 270 nM |  |  |  |  |
| Cc1ccc(C(=O)N[C@@H]2[C@@H](O)[C@H](n3cnc4c(NC5CCCC5)ncnc43)O[C@@H]2C)cc1F |  |  |  |  | Dispacement [6]: 47% |
| O=C(CCCc1cccs1)N[C@@H]1[C@@H](O)[C@H](n2cnc3c(NC4CCCC4)ncnc32)O[C@@H]1CO | 67 nM | 630 nM | 152% | 46 nM |  |
| C[C@H]1O[C@@H](n2cnc3c(NC4CCCC4)ncnc32)[C@H](O)[C@H]1O | 70 nM |  |  | 450 nM |  |
| CCc1ccc(C(=O)N[C@@H]2[C@@H](O)[C@H](n3cnc4c(NC5CCCC5)ncnc43)O[C@@H]2C)cc1 | 240 nM |  |  |  |  |
| Cc1ccc(C(=O)N[C@@H]2[C@@H](O)[C@H](n3cnc4c(NC5CCCC5)ncnc43)O[C@@H]2CO)cc1F | 112 nM | 773 nM | 135% |  |  |
| C[C@H]1O[C@@H](n2cnc3c(NC4CCCC4)ncnc32)[C@H](O)[C@H]1NC(=O)C1(c2ccccc2)CCCC1 | 138 nM |  |  | 114 nM |  |
| C[C@H]1O[C@@H](n2cnc3c(NC4CCCC4)ncnc32)[C@H](O)[C@H]1NC(=O)C1(c2ccccc2)CCCCC1 | 286 nM |  |  | 210 nM |  |
